In the array DNA melting data of Ke et al. (doi:10.1101/2024.01.08.574731):

Assays:
[1] = melting temperature; fluorescence melt of hairpins on a sequencing array, two-state fit, raised by 9.35 °C to match UV melts; conditions: sodium 0.088 M
Method in brief: (§1)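 To match UV melts, fitted temperatures were raised by 9.35 °C. These fits were bootstrapped two-state models that gave melting temperature and folding enthalpy, combined by inverse variance over four replicates. The input was normalised Cy3 fluorescence of library hairpins with annealed Cy3 and quencher oligos on a sequenced MiSeq flow cell, imaged in 50 mM Na-HEPES pH 8.0, 25 mM NaCl in 2.5 °C steps up to 60 °C.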

[2] = folding enthalpy; higher = less favourable; fluorescence melt of hairpins on a sequencing array, two-state fit; conditions: sodium 0.088 M
Method in brief: as §1

Sequence | Tm [1] | folding enthalpy [2]
GATGCGGGAAACCACATC ((((.((....)).)))) | 44.8 °C | -35.8 kcal/mol
GATCGGCATCCGATC ((((((...)))))) | 55.3 °C | -40.1 kcal/mol
GCTTAGCGAAAGCTGAGC (((.(((....))).))) | 57.6 °C | -45.6 kcal/mol
GCTTACGAAAGTATAAGC ((((((....)))..))) | 38.3 °C | -28.6 kcal/mol
TGAATGAAAATTCA (((((....))))) | 30.4 °C | -9.75 kcal/mol
GCCAACGAAAGTTCCGGC ((((((....)))..))) | 36.3 °C | -20.6 kcal/mol
GTTAGGAAACTAAC (((((....))))) | 41.4 °C | -15.7 kcal/mol
GCCGGTCCGAAAGGAGGC (((..(((....)))))) | 48 °C | -21.9 kcal/mol
CGGCTCCGGAAACGGCCG (((..(((....)))))) | 50.3 °C | -27.1 kcal/mol
CGACCGCGGAAACGCTCG (((..(((....)))))) | 34 °C | -11.2 kcal/mol
GATCTGACACCAGATC ((((((....)))))) | 46.1 °C | -34.7 kcal/mol
GGGGACGAAAGTCTACCC ((((((....)))..))) | 47.2 °C | -17.9 kcal/mol
GATCATGGTGATGATC ((((((....)))))) | 49 °C | -39.4 kcal/mol
GAGAGCGAAAGCTCGCTC ((((((....)))..))) | 66.9 °C | -13 kcal/mol
TGAGAGAAATCTCA (((((....))))) | 28.2 °C | -9.57 kcal/mol
GATCCCTGTAGGGATC ((((((....)))))) | 65.8 °C | -41.1 kcal/mol
GGTGGCGGAAACGCCGTC (..((((....))))..) | 45.1 °C | -10.1 kcal/mol
GATCCAGTTGTGGATC ((((((....)))))) | 50.4 °C | -38.6 kcal/mol
GAGCGCGAAAGCGGACTC ((((((....)))..))) | 52.3 °C | -13.7 kcal/mol
GACGACCGAAAGGTGGTC (((.(((....))).))) | 56 °C | -34.8 kcal/mol
GATGGGGGAAACCCCATC (((((((....))))))) | 65.4 °C | -31.2 kcal/mol
GACAACCGAAAGGTAGTC (((.(((....))).))) | 51.3 °C | -33 kcal/mol
GAGTCCCGAAAGGGTCTC (((.(((....))).))) | 53 °C | -30.6 kcal/mol

Sequence | Tm [1] | folding enthalpy [2]
GATCGCAGCGGCGATC ((((((....)))))) | 68.4 °C | -28.8 kcal/mol
GAACCCGAAAGGGGCTTC ((((((....)))..))) | 51 °C | -20 kcal/mol
GCGGGTGCGAAAGCACGC (((..(((....)))))) | 55.7 °C | -10.3 kcal/mol
GGGACCGAAAGGTTCCCC ((((((....)))..))) | 59.7 °C | -15.4 kcal/mol
GCAAATGGAAACACTTGC ((((.((....)).)))) | 33.9 °C | -31.5 kcal/mol
GTTCGAGGAAACTTGAAC ((((.((....)).)))) | 44.5 °C | -32.4 kcal/mol
GGTATCGAAAGATTACC ((((((....))).))) | 37.7 °C | -24.9 kcal/mol
GCCAGCTCGAAAGAGGGC (((..(((....)))))) | 45 °C | -24.5 kcal/mol
GAGGGAGGAAACTCTCTC (((.(((....))).))) | 44.2 °C | -24.6 kcal/mol
GTATGAGCGAAAGCTTAC (((..(((....)))))) | 30.1 °C | -9.43 kcal/mol
GGTCTGGAAACAGACC ((((((....)))))) | 63.9 °C | -38 kcal/mol
GGACACTCGAAAGAGTCC (((..(((....)))))) | 39 °C | -15.9 kcal/mol
GGTTATCCGAAAGGAACC (((..(((....)))))) | 30.2 °C | -15.2 kcal/mol
GCTGCGCGAAAGCGTTGC ((..(((....)))..)) | 56.7 °C | -18.9 kcal/mol
GGAATCGGAAACGACTCC (((.(((....))).))) | 40.4 °C | -28.9 kcal/mol
GCCTTGCGAAAGCTAAGC ((.(.((....)).).)) | 45.8 °C | -9.38 kcal/mol
GCCGCGCGAAAGCGCTGC ((.((((....)))).)) | 61.5 °C | -16.6 kcal/mol
GTGCTGGAAACAGCAC ((((((....)))))) | 67.6 °C | -33.2 kcal/mol
CGAAAACGGAAACGTTCG (((..(((....)))))) | 37 °C | -19.8 kcal/mol
GCAAAGCGAAAGCAATGC (((..((....))..))) | 34.5 °C | -12.1 kcal/mol
GTTTTCGAAAGAAAAAC ((((((....))).))) | 39.2 °C | -15.8 kcal/mol
GATCAGATGACTGATC ((((((....)))))) | 47.8 °C | -35.3 kcal/mol
GATCCTTCCTAGGATC ((((((....)))))) | 52.1 °C | -44.7 kcal/mol
